According to ChEMBL document CHEMBL1145062, “Conformationally defined retinoic acid analogues. 5. Large-scale synthesis and mammary cancer chemopreventive activity for (2E,4E,6Z,8E)-8-(3',4'-dihydro-1'(2'H)-naphthalen-1'-ylidene)-3,7-dimethyl-2,4,6-octatrienoic acid (9cUAB30)” (2003):

Key:
Rattus norvegicus [1] = assay: Anti cancer activity of compound was measured by final body weight(g) of rat in 100 mg/kg diet after MNU intravenous injection; format: functional
Procedure, shortened: (§1)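 Female rats housed five per cage on 4% Teklad rodent diet; single intravenous MNU via jugular vein at 50 days of age. Retinoid mixed into diet (Patterson–Kelly liquid–solid blender; stability checked by HPLC) and fed continuously from 53 days of age; n = 20 per group; diet-only MNU control group. Weighed weekly; body weight and liver, uterus, ovary weights (g per 100 g body weight) taken at study end.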

Rattus norvegicus [2] = assay: Anti cancer activity of compound was measured by final body weight(g) of rat in 200 mg/kg diet after MNU intravenous injection; format: functional; procedure, shortened: as §1
Rattus norvegicus [3] = assay: Anti cancer activity of compound was measured by weight of liver in gram per 100 g body weight of rat in 100 mg/kg diet after MNU intravenous injection; format: functional; procedure, shortened: as §1
Rattus norvegicus [4] = assay: Anti cancer activity of compound was measured by weight of liver in gram per 100 g body weight of rat in 200 mg/kg diet after MNU intravenous injection; format: functional; procedure, shortened: as §1
Rattus norvegicus [5] = assay: Anti cancer activity of compound was measured by weight of uterus in gram per 100 g body weight of rat in 100 mg/kg diet after MNU intravenous injection; format: functional; procedure, shortened: as §1
Rattus norvegicus [6] = assay: Anti cancer activity of compound was measured by weight of uterus in gram per 100 g body weight of rat in 200 mg/kg diet after MNU intravenous injection; format: functional; procedure, shortened: as §1
Rattus norvegicus [7] = assay: Anti cancer activity of compound was measured by weight of ovaries in gram per 100 g body weight of rat in 200 mg/kg diet after MNU intravenous injection; format: functional, Female gonad; procedure, shortened: as §1
Rattus norvegicus [8] = assay: Anti cancer activity of compound was measured by weight of ovaries in gram per 100 g body weight of rat in 100 mg/kg diet after MNU intravenous injection; format: functional, Female gonad; procedure, shortened: as §1

What does the source list for `CC(=C\C=C\C(C)=C\C(=O)O)/C=C1\CCCc2ccccc21`?
Body weight (Rattus norvegicus [1]): 271 g; Body weight (Rattus norvegicus [2]): 272 g; Organ weight (Rattus norvegicus [3]): 2.96 g; Organ weight (Rattus norvegicus [4]): 3.11 g; Organ weight (Rattus norvegicus [5]): 0.16 g; Organ weight (Rattus norvegicus [6]): 0.21 g; Organ weight (Rattus norvegicus [7]): 0.052 g; Organ weight (Rattus norvegicus [8]): 0.046 g
